# Measurements of several laboratories.
# Lines come from different studies, so protocols differ.
Compound,system,setting,clearance
Cc1ccc2cncc(N3CCc4c(cc(Cn5ccnc5)cc4-c4cn(C)nc4C(F)(F)F)C3=O)c2c1,"male CD-1 mouse, plasma","intravenous, 3 mg/kg",16 mL/min/kg
CNCCN(C)c1cc(C#N)cc(CCc2cc(C)cc(N)n2)c1,"male BALB/c mouse, plasma","intravenous, 2 mg/kg",184 mL/min/kg
CC[C@H](C)[C@@H]1NC(=O)[C@@](C)(NC(=O)[C@H](CCCNC(=N)N)NC(=O)[C@H](CC(C)C)NC(=O)[C@@H](NC(=O)[C@H](CCC(N)=O)NC(=O)[C@H](CC(C)C)NC(C)=O)[C@@H](C)O)CCCC=CCCC[C@@](C)(C(=O)N[C@@H](CC(C)C)C(=O)N[C@@H](Cc2ccc3ccccc3c2)C(N)=O)NC(=O)[C@H](CCCNC(=N)N)NC(=O)[C@H](CCC(N)=O)NC1=O,"male BALB/c mouse, plasma","intravenous, 5 mg/kg",0.662 mL/min/kg
NC(=S)NN=Cc1ncccc1N,"female C57BL/6 mouse, plasma","intravenous, 20 mg/kg",13.8 mL/min/kg
COc1ccc2nccc(N3CCc4c(cc(Cn5ccnc5)cc4-c4cn(C)nc4C(F)(F)F)C3=O)c2c1,"male CD-1 mouse, plasma","intravenous, 3 mg/kg",27 mL/min/kg
Cc1c(Br)cc(NC(=O)C(c2ccccc2)S(=O)(=O)O)cc1Br (stereo not shown),"CD-1 mouse, blood","intravenous, 2 mg/kg",34.9 mL/min/kg
CN(C)c1ccc(-c2cc(=O)c3ccc(O)c(O)c3o2)cc1,"mouse, plasma","intravenous, 1 mg/kg",168 mL/min/kg
COc1cc(C(=O)N2CCC(N3CCN(C)CC3)CC2)ccc1Nc1ncc2c(n1)N(C)c1ccccc1C(=O)N2C,"mouse, plasma","intravenous, 1 mg/kg",5.6 mL/min/kg
CC(C)(C)c1ccc(O)c(CN(Cc2cc(C(C)(C)C)ccc2O)C2CCC(NC(N)=O)CC2)c1 (stereo not shown),"male C57BL/6 mouse, plasma","oral, 10 mg/kg, single dose",32.3 mL/min/kg
Cc1noc(C)c1-c1ccc2nc(-c3cnn(CC(C)(C)O)c3)nc(N3CCOC[C@@H]3c3ccccc3)c2c1,"CD-1 mouse, plasma","intravenous, 2 mg/kg",7.3 mL/min/kg
Nc1ncc(-c2ccncc2)nc1Nc1ccc2[nH]ccc2c1,"male C57BL/6 mouse, plasma","intravenous, 5 mg/kg",112 mL/min/kg
CN(C)C/C=C/C(=O)Nc1ccc(O[C@@H]2CCC[C@@H](Nc3ncc(Cl)c(-c4c[nH]c5ccccc45)n3)C2)cc1,"male Swiss mouse, plasma","intravenous, 3 mg/kg",24.9 mL/min/kg
CC(F)(F)CN1Cc2cc(C(F)(F)F)ncc2C2=CN=C(NCc3c(F)ccc4c3CCO4)N3C=NC(C1=O)C23 (stereo not shown),"male CD-1 mouse, plasma","intravenous, 2 mg/kg",0.39 mL/min/kg
